Measurements: article PMC6225502 (Journal of Clinical Oncology, 2018)

What was measured:
IDO1 [1] = assay: Pharmacokinetic-based projected IDO1 inhibition; design: species or system human
[2] = Safety and tolerability: treatment-related adverse events; type: in vivo, human
How it was run: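 Patients receiving ≥1 dose of oral epacadostat twice daily plus IV pembrolizumab every 3 weeks were assessed on day 1 of every cycle, at end of treatment and during follow-up. Liver function tests were run weekly for the first 6 weeks. AEs were graded per CTCAE v4.0 and summarized descriptively.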

IDO1 [3] = conditions: doses ≥ 100 mg twice per day; ref [1][6]; cited from earlier work
[4] = type: in vivo, human
How it was run: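 Adults with advanced solid tumors took oral epacadostat 25, 50 or 100 mg twice daily with IV pembrolizumab 2 mg/kg every 3 weeks, or 300 mg twice daily with 200 mg every 3 weeks, in 3 + 3 + 3 escalation. Expansion cohorts of up to nine received 50, 100 or 300 mg with 200 mg. DLTs were protocol-specified AEs within the first 6 weeks. RP2D was set by expansion tolerability.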

[5] = Plasma pharmacokinetics of epacadostat; type: in vivo, human
[6] = patients with advanced cancers; cited from earlier work
[7] = pembrolizumab monotherapy reference data set; cited from earlier work
[8] = epacadostat 100 mg twice per day + pembrolizumab
[9] = epacadostat 300 mg twice per day + pembrolizumab

Row | Molecule | Average concentrations at steady state relative to the IC50 associated with optimal target inhibition (IDO1 [1]; all patients who received epacadostat ≥ 100 mg twice per day) | Patients who achieved a minimum IDO1 inhibition of ≥ 50% (IDO1 [1]; epacadostat 100 mg twice per day) | Patients projected to have achieved ≥ 50% time-averaged IDO1 inhibition (IDO1 [1]; epacadostat 100 mg twice per day or 300 mg twice per day) | Patients projected to have achieved ≥ 50% time-averaged IDO1 inhibition (IDO1 [1]; steady state, all epacadostat doses) | Rate of AEs of special interest [2, 8] | Rate of grade 3/4 TRAEs [2, 8] | Rate of treatment-related dose interruptions [2, 8] | Rate of treatment-related dose reductions [2, 8] | Rate of AEs of special interest [2, 9] | Rate of grade 3/4 TRAEs [2, 9] | Rate of treatment-related dose interruptions [2, 9] | Rate of treatment-related dose reductions [2, 9] | Inhibition of IDO1 activity and kynurenine levels (IDO1 [3]) | DLTs observed ([4]; epacadostat 100 mg twice per day + pembrolizumab (15 patients)) | Recommended phase II dose (RP2D) of epacadostat ([4]; plus pembrolizumab 200 mg every 3 weeks) | Dose dependence of plasma exposures (AUC and Cmax) ([5]; 25 to 300 mg twice per day + pembrolizumab) | Time of maximum observed plasma concentration ([5]; across doses) | Tolerability of single-agent epacadostat [6] | Treatment-emergent antipembrolizumab antibody rate [7]
1 | NS(=O)(=O)NCCNc1nonc1C(=NO)Nc1ccc(F)c(Br)c1 [Epacadostat] | exceeded the IC50 | the majority of patients | all patients | > 90% | 6% | 28% | 22% | 11% | 30% | 35% | 45% | 35% | provide optimal inhibition of IDO1 activity and normalization of kynurenine levels | grade 3 AST increased/grade 2 ALT increased and grade 2 nervous system disorder occurred in one patient each | 100 mg twice per day | increased in an approximately dose-proportional manner | approximately 2 hours | well tolerated | –
2 | pembrolizumab | – | – | – | – | – | – | – | – | – | – | – | – | – | – | – | – | – | – | 2.1%
